Measured values collected from several papers.
Lines come from different studies, so protocols differ.
MAOB: Amine oxidase [flavin-containing] B (MAOB, Homo sapiens, UniProt P27338)
TNFAIP3: TNFAIP3 (Homo sapiens, UniProt P21580)
EDNRB: Endothelin receptor type B (EDNRB, Homo sapiens, UniProt P24530)

| SMILES | target | effect on | mode | technique | concentration | inhibition [%] |
| --- | --- | --- | --- | --- | --- | --- |
| CC(C)C[C@H](NC(=O)[C@H]1O[C@@H]1C(=O)O)C(=O)NCCCCN=C(N)N | Cathepsin L2 (CTSV, Homo sapiens, UniProt O60911) | enzyme activity | inhibitor |  | 5 nM | 17 |
| c1ccc(C(NCCNC(c2ccccc2)c2ccccc2)c2ccccc2)cc1 | MAOB | enzyme activity | inhibitor |  | 10 µM | 5 |
| COCc1c(-c2cc3cc(C)cc(OC)c3s2)c2c(N)ncnn2c1CN1CCNC(=O)C1 | MAOB | enzyme activity | inhibitor |  | 10 µM | 5 |
| CN(C)C(=O)COC(=O)Cc1ccc(OC(=O)c2ccc(NC(=N)N)cc2)cc1 | TNFAIP3 | enzyme activity | inhibitor |  | 10 µM | 4 |
| CN1CCN(CCOc2ccc3occc(=O)c3c2)CC1 | MAOB | enzyme activity | inhibitor | fluorescence | 10 µM | 12 |
| CN(CCN1CCC(OC(=O)Nc2ccccc2-c2ccccc2)CC1)C(=O)c1ccc(CN2CCC(C(N)=O)CC2)cc1 | EDNRB | ligand displacement |  | radioligand | 1 µM | 11 |
| C[C@@H]1CCCN1CCCCOc1ccc2occc(=O)c2c1 | MAOB | enzyme activity | inhibitor | fluorescence | 10 µM | 28 |
| O=C(Nc1cccnn1)N1CCN([C@@H]2CCOc3cc(C(F)(F)F)ccc32)CC1 | EDNRB | cell-free assay |  |  | 20 µM | -5 |
| COc1cc(Nc2ncc(F)c(Nc3ccc4c(n3)NC(=O)C(C)(C)O4)n2)cc(OC)c1OC | Phosphatidylinositol 3-kinase C2 domain-containing subunit gamma (PIK3C2G, Homo sapiens, UniProt O75747) | binding |  | competition with immobilised ligand | 10 µM | 48 |
| COc1ccc(S(=O)(=O)N(CC(=O)NO)CC(C)C)cc1 | Matrix metalloproteinase-9 (MMP9, Homo sapiens, UniProt P14780, Q279R) | enzyme activity | inhibitor |  | 1 nM | 27 |
| Cc1ncc(C)n2nc(/C=C/c3nc(N4CCCC4)cc(N4CCOCC4)n3)nc12 | Matrix metalloproteinase-9 (MMP9, Homo sapiens, UniProt P14780) | enzyme activity | inhibitor |  | 10 µM | 12 |
| N=C(N)c1ccc2cc(OC(=O)c3ccc(N=C(N)N)cc3)ccc2c1 | TNFAIP3 | enzyme activity | inhibitor |  | 10 µM | 13 |
| CC(C)N1CCC[C@H]1CNC(=O)c1cn(C2CCCC2)c(=O)c2c1c1ccccc1n2C | EDNRB | ligand displacement |  | radioligand | 10 µM | 3 |
| COc1ccc(S(=O)(=O)N2CCCCC2)cc1C | EDNRB | ligand displacement |  | radioligand | 10 µM | < 30 |
